The values that follow come from ChEMBL document CHEMBL1138791, “Acyl sulfonamide anti-proliferatives: benzene substituent structure-activity relationships for a novel class of antitumor agents” (J Med Chem, 2004).

Test [1] is described as follows: Diameter of zone of inhibition for cell colony formation of normal fibroblast at the dose of 190 ug; Range is 0-12.35. In kind it is functional, Homo sapiens. In a few lines:
(§1)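 Soft agar disk diffusion: leukemia (L1210), solid tumor (HCT116, or colon H15) and normal fibroblast cells seeded in soft agar in separate 60 mm dishes. Compound applied to a filter paper disk (dose in μg/disk) set on the agar. Colony-formation inhibition zones read after 6–7 days at 37 °C. 200 zone units = 6.5 mm; 950 = total inhibition; a range marks partial colony shrinkage. n > 2 unless noted.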

The test system of test [2] is HCT-116. The test can be described thus: Diameter of zone of inhibition for cell colony formation of solid tumor HCT116 at the dose of 190 ug. It is filed as functional, Homo sapiens. Summed up:
as §1

Test [3] has as its system HL-60. Put plainly: Growth inhibitory activity against human leukemia HL-60 (TB) cell line. It is filed as functional. Further details: unit not given here.
The test system of test [4] is SW-620. The test can be described thus: Growth inhibitory activity against human colon SW620 cell line. In kind it is functional. In a few lines: (§2)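 Cell-line screen run at NCI by published procedures. […] The mean graph midpoint is taken across all human cancer cell lines successfully tested.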
In test [5] the test system is MCF7. The test can be described thus: Growth inhibitory activity against human breast MCF-7 cell line. It is filed as functional. Summed up:
as §2

Test [6] is described as follows: Diameter of zone of inhibition for cell colony formation of normal fibroblast at the dose of 190 ug; Range is 0-13.65. It is filed as functional, Homo sapiens. In a few lines: as §1
Test [7] has as its system RXF 393. The test can be described thus: Growth inhibitory activity against human renal RXF-393 cell line. In kind it is functional. Summed up: as §2
The test system of test [8] is HT-29. The test can be described thus: Growth inhibitory activity against human colon HT-29 cell line. It is filed as functional. In a few lines: as §2
Test [9] relates to NCI-H522. The test can be described thus: Growth inhibitory activity against human lung NCI-H522 cell line. It is filed as functional. Summed up: as §2
Test [10] has as its system L1210. Put plainly: Diameter of zone of inhibition for cell colony formation of leukemia L1210 at the dose of 190 ug; Range is 0-5.525. In kind it is functional, Mus musculus. Summed up: as §1
In test [11] the test system is Panel (Carcinoma cell lines). The test can be described thus: Mean graph mid point value for cytotoxic activity against human cancer cell lines was determined. In kind it is functional. Summed up:
as §2

In test [12] the test system is HCT-116. Put plainly: Growth inhibitory activity against human colon HCT116 cell line. It is filed as functional. Summed up: as §2
The nature of test [13]: Diameter of zone of inhibition for cell colony formation of normal fibroblast at the dose of 210 ug; Range is 0-13.975. In kind it is functional, Homo sapiens. Summed up: as §1
For test [14], the system named is HCT-116. The test can be described thus: Diameter of zone of inhibition for cell colony formation of solid tumor HCT116 at the dose of 210 ug. In kind it is functional, Homo sapiens. In a few lines:
(§3)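 HCT116, L1210 leukaemia and normal fibroblast cells were seeded in soft agar in separate 60 mm dishes. The compound was applied to a filter-paper disk laid on the agar. Colony-formation inhibition zones were read after 6–7 days at 37 °C and expressed in zone units (200 units = 6.5 mm; 950 = total inhibition; 0 = none). n > 2 unless otherwise indicated.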

For test [15], the system named is L1210. Put plainly: Diameter of zone of inhibition for cell colony formation of leukemia L1210 at the dose of 210 ug; Range is 3.75-5.525. In kind it is functional, Mus musculus. In a few lines: as §1
Test [16] relates to L1210. The test can be described thus: Diameter of zone of inhibition for cell colony formation of leukemia L1210 at the dose of 210 ug; Range is 0-8.125. It is filed as functional, Mus musculus. Summed up:
as §1

Test [17] in a line: Diameter of zone of inhibition for cell colony formation of normal fibroblast at the dose of 210 ug. It is filed as functional, Homo sapiens. Summed up: as §1
Test [18] relates to HCT-116. The test can be described thus: Diameter of zone of inhibition for cell colony formation of solid tumor HCT116 at the dose of 190 ug; Range is 22.75-24.375. It is filed as functional, Homo sapiens. Summed up: as §3
Test [19] relates to L1210. Put plainly: Diameter of zone of inhibition for cell colony formation of leukemia L1210 at the dose of 190 ug. In kind it is functional, Mus musculus. In a few lines: as §1
Test [20] is described as follows: Diameter of zone of inhibition for cell colony formation of normal fibroblast at the dose of 190 ug; Range is 0-10.25. In kind it is functional, Homo sapiens. In a few lines: as §1
Test [21] is described as follows: Diameter of zone of inhibition for cell colony formation of normal fibroblast at the dose of 190 ug. It is filed as functional, Homo sapiens. In a few lines:
as §1

Test [22] in a line: Diameter of zone of inhibition for cell colony formation of normal fibroblast at the dose of 190 ug; Range is 0-12.025. In kind it is functional, Homo sapiens. Summed up: as §1
Test [23] has as its system L1210. Put plainly: Diameter of zone of inhibition for cell colony formation of leukemia L1210 at the dose of 200 ug. It is filed as functional, Mus musculus. In a few lines: as §1
Test [24] can be described thus: Diameter of zone of inhibition for cell colony formation of normal fibroblast at the dose of 200 ug. It is filed as functional, Homo sapiens. Summed up: as §1
The subject of test [25] is HCT-116. The test can be described thus: Diameter of zone of inhibition for cell colony formation of solid tumor HCT116 at the dose of 200 ug. In kind it is functional, Homo sapiens. In a few lines: as §3
A short description of test [26]: Diameter of zone of inhibition for cell colony formation of normal fibroblast at the dose of 210 ug; Range is 0-9.425. It is filed as functional, Homo sapiens. In a few lines: as §1
The subject of test [27] is L1210. The test can be described thus: Diameter of zone of inhibition for cell colony formation of leukemia L1210 at the dose of 210 ug; Range is 6.5-8.125. It is filed as functional, Mus musculus. In a few lines:
as §1

Test [28] is described as follows: Diameter of zone of inhibition for cell colony formation of normal fibroblast at the dose of 190 ug; Range is 0-8.775. It is filed as functional, Homo sapiens. Summed up:
as §1

The test system of test [29] is L1210. Put plainly: Diameter of zone of inhibition for cell colony formation of leukemia L1210 at the dose of 190 ug; Range is 0-6.825. In kind it is functional, Mus musculus. Summed up:
as §1

For test [30], the system named is Mus musculus. The test can be described thus: Tumor growth delay of human HCT116 colorectal carcinoma in mice after intravenous administration at dose of 100 mg/kg. It is filed as functional.

As to `Cc1ccc(S(=O)(=O)NC(=O)c2ccc(Cl)cc2Cl)cc1Cl`, the Inhibition in [1] was 12.35 mm; in test [2], 18.52 mm.

On to `COc1ccc(S(=O)(=O)NC(=O)c2ccc(Cl)cc2Cl)cc1`, for which the GI50 in [3] amounted to 38.9; in test [4], 9.5 µM; in test [5] it was 23.9 µM; in test [7], 6.4 µM; in test [8], 41.5 µM; in [9], 39.6 µM. In [12], this molecule yielded a GI50 of 3.5 µM. The Inhibition in [2] came to 21.12 mm; in [6] it was 13.65 mm; in test [10], 5.52 mm. Further, the MGM in test [11] is 28.8.

Turning to `O=C(NS(=O)(=O)c1ccc(Br)cc1)c1ccc(Cl)cc1Cl`, the Inhibition is listed as 13.97 mm in [13], 20.15 mm in [14] and 5.52 mm in [15].

As to `Nc1cc(Cl)ccc1C(=O)NS(=O)(=O)c1ccc(Cl)cc1`, the Inhibition is reported as 8.12 mm in test [16], 19.82 mm in test [14] and 8.77 mm in test [17].

Consider `Cc1cc(Br)ccc1C(=O)NS(=O)(=O)c1ccc(Cl)cc1`, for which the Inhibition in test [18] is listed as 24.37 mm; in [19], 0 mm; in test [20], 10.25 mm.

On to `CN(C)c1ccc(C(=O)NS(=O)(=O)c2ccc(Cl)cc2)cc1`, for which the results for the Inhibition in [2], in [19] and in test [21] were 11.7 mm, 5.85 mm and 0 mm, respectively.

On to `Cc1cc(Cl)ccc1C(=O)NS(=O)(=O)c1ccc(Cl)cc1`, for which the GI50 in test [3] was determined as 49.5; in test [4], 37.9 µM; in [5] it was 17.7 µM; in test [7], 8.6 µM; in [8], 100 µM; in test [9], 100 µM. The molecule further registered a GI50 in test [12] of 9.7 µM. Besides, in test [11], the MGM came to 41.7.

Turning to `O=C(NS(=O)(=O)c1cccc(-c2ccccc2)c1)c1ccc(Cl)cc1Cl`, the Inhibition in [22] is given as 12.02 mm; in test [2] it was 19.5 mm; in test [19], 0 mm.

As to `O=C(NS(=O)(=O)c1cc([N+](=O)[O-])ccc1Cl)c1ccc(Cl)cc1Cl`, the Inhibition in test [23], in [24] and in [25] was 0 mm each time.

`O=C(NS(=O)(=O)c1ccc(-c2ccccc2)cc1)c1ccc(Cl)cc1Cl`: the results for the Inhibition in [26], in test [27] and in [14] were 9.42 mm, 8.12 mm and 16.25 mm, respectively.

In the case of `O=C(NS(=O)(=O)c1ccc(Br)c(Br)c1)c1ccc(Cl)cc1Cl`, the Inhibition in [28] is 8.77 mm; in test [2], 13.84 mm; in test [29], 6.82 mm.

In the case of `O=C(NS(=O)(=O)c1ccc(Cl)cc1)c1ccc([N+](=O)[O-])cc1`, the Inhibition in [2] was 8.77 mm; in [19] it was 6.5 mm; in test [21], 0 mm.

The molecule `CCc1c2c(nc3ccc(OC(=O)N4CCC(N5CCCCC5)CC4)cc13)-c1cc3c(c(=O)n1C2)COC(=O)[C@]3(O)CC.Cl` showed a Growth delay in [30] of 15 days.
